From ChEMBL document CHEMBL2157928, “Diarylheptanoid glycosides from Tacca plantaginea and their effects on NF-κB activation and PPAR transcriptional activity” (Bioorg Med Chem Lett, 2012)
pEC50, pIC50: −log10 of the molar value.

Key:
Type in all cases: cell-based
[1] = (§1) Inhibition of NF-kappaB expressed in human HepG2 cells assessed as inhibition of TNFalpha-induced luciferase activity preincubated for 1 hr followed by TNFalpha challenge measured after 1 hr by reporter gene assay
How it was run: (§2)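 HepG2 cells transfected with an NF-κB-luciferase reporter were pretreated with compound at 0.1, 1 and 10 µM, then stimulated with TNF-α at 10 ng/mL. Sulfasalazine at 10 µM served as positive control. Luciferase activity was read. Data are mean ± SD (n = 3), with Dunnett's multiple comparison test, and IC50 was derived from the dose–response.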

[2] = target: Peroxisome proliferator-activated receptor (Homo sapiens) (UniProt P37231+Q07869+Q03181); test: (§3) Transactivation of PPAR transfected in human HepG2 cells after 20 hrs by luciferase reporter gene assay
[3] = target: T1, Peroxisome proliferator-activated receptor (Homo sapiens, UniProt P37231+Q07869+Q03181); test: as §3
T1 sequence (P37231 whole entry): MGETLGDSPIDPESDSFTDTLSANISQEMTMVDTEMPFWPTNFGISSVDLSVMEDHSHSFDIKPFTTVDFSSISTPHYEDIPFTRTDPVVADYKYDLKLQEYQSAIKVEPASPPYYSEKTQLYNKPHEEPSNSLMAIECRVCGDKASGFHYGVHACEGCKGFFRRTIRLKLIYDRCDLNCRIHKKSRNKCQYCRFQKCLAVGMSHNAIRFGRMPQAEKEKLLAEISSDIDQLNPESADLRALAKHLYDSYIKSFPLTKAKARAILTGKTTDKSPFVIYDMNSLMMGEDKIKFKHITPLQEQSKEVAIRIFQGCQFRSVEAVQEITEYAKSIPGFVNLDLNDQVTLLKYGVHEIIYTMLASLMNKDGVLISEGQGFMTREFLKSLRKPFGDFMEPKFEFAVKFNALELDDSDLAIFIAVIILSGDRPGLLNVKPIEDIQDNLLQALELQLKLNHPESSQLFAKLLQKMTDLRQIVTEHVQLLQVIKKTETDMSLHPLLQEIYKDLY
T1 sequence (Q07869 whole entry): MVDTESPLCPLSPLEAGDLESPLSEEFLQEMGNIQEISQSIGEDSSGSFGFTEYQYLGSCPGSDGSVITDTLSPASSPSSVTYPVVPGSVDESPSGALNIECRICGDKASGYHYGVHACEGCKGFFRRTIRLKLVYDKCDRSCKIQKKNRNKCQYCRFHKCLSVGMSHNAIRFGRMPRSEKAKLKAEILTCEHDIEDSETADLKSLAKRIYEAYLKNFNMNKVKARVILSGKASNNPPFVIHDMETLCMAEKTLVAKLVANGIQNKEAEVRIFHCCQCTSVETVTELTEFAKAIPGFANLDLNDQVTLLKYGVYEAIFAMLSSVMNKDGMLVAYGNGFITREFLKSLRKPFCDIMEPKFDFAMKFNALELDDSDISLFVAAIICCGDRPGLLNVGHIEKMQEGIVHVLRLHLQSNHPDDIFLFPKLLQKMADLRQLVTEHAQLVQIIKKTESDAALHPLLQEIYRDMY
T1 sequence (Q03181 whole entry): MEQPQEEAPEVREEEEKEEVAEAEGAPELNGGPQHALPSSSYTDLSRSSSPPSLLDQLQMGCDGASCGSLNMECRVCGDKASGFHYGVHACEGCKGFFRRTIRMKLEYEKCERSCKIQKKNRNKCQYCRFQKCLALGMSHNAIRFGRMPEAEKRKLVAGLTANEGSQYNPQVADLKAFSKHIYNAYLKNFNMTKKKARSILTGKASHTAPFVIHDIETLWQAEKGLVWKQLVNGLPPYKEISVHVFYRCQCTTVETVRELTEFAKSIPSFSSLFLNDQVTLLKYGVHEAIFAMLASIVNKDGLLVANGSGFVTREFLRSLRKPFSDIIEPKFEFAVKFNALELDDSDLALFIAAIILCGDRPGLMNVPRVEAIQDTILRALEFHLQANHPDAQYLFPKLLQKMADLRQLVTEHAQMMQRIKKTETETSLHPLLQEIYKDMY

[4] = target: T2, Peroxisome proliferator-activated receptor alpha (Homo sapiens) (UniProt Q07869); test: Transactivation of GAL4-fused PPARalpha ligand binding domain transfected in human HepG2 cells at 10 uM after 20 hrs by luciferase reporter gene assay relative to control
T2 sequence (whole entry): T1 sequence (Q07869 whole entry)
How it was run: (§4)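 PPARα transactivation was measured by luciferase reporter in HepG2 cells. Activity was compared with a vehicle group, and ciprofibrate (1 µM) was the positive control.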

[5] = target: T3, Peroxisome proliferator-activated receptor alpha (Homo sapiens, UniProt Q07869); test: Transactivation of GAL4-fused PPARalpha ligand binding domain transfected in human HepG2 cells after 20 hrs by luciferase reporter gene assay; how it was run: as §4
T3 sequence (Q07869 whole entry): T1 sequence (Q07869 whole entry)

[6] = target: T4, Peroxisome proliferator-activated receptor gamma (Homo sapiens, UniProt P37231); test: Transactivation of GAL4-fused PPARgamma ligand binding domain transfected in human HepG2 cells after 20 hrs by luciferase reporter gene assay
T4 sequence (P37231 whole entry): T1 sequence (P37231 whole entry)

[7] = target: T5, Peroxisome proliferator-activated receptor delta (Homo sapiens) (UniProt Q03181); test: (§5) Transactivation of GAL4-fused PPARbeta (delta) ligand binding domain transfected in human HepG2 cells after 20 hrs by luciferase reporter gene assay
T5 sequence (whole entry): T1 sequence (Q03181 whole entry)
How it was run: (§6)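 For PPARβ(δ), luciferase transactivation was measured in HepG2 cells against a vehicle group, with L-165041 (1 µM) as positive control. EC50 came from the dose–response, given as mean ± SD (n = 3), with a cutoff of EC50 > 50 µM for inactivity.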

[8] = target: T6, Peroxisome proliferator-activated receptor delta (Homo sapiens, UniProt Q03181); test: as §5; how it was run: as §6
T6 sequence (Q03181 whole entry): T1 sequence (Q03181 whole entry)

HepG2 [9] = test: Cytotoxicity against human HepG2 cells assessed as cell viability at 10 uM after 24 hrs by MTS assay; settings: hepg2, 24 h
[10] = target: T7, Peroxisome proliferator-activated receptor gamma (Homo sapiens) (UniProt P37231); test: Transactivation of GAL4-fused PPARgamma ligand binding domain transfected in human HepG2 cells assessed as upregulation of gene expression at 10 uM by luciferase reporter gene assay relative to control
T7 sequence (whole entry): T1 sequence (P37231 whole entry)
How it was run: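 In HepG2 cells, PPARγ luciferase transactivation was expressed as fold over the vehicle group. Troglitazone (1 µM) was the positive control, and significance was set against vehicle at p < 0.01.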

HepG2 [11] = test: as §1; how it was run: as §2

Row | pIC50 [1] | Activity [2] | EC50 [3] | fold change (FC) [4] | pEC50 [5] | pEC50 [6] | Activity [7] | pEC50 [8] | fold change (FC) [10] | Structure (SMILES) | Activity (HepG2 [9]) | inhibition (HepG2 [11])
1 | < 5.00 | Dose-dependent effect | 10.4 µM | 1.3 | < 4.30 | 4.48 | Dose-dependent effect | 4.88 | 1.5 | OC[C@H]1O[C@@H](Oc2ccc(CCCC[C@H](O)CCc3ccc(O[C@@H]4O[C@H](CO)[C@@H](O)[C@H](O)[C@H]4O)c(O)c3)cc2O)[C@H](O)[C@@H](O)[C@@H]1O [PLANTAGINEOSIDE B] | Non-toxic | –
2 | 6.05 | Dose-dependent effect | 0.3 µM | 1.4 | 4.37 | < 4.30 | Dose-dependent effect | 4.81 | – | OC[C@H]1O[C@@H](O[C@H](CCc2ccc(O)c(O)c2)C[C@H](O)CCc2ccc(O)cc2)[C@H](O)[C@@H](O)[C@@H]1O | Non-toxic | Dose-dependent effect
3 | < 5.00 | Dose-dependent effect | 7 µM | 1.4 | 4.33 | < 4.30 | Dose-dependent effect | 4.96 | – | O=C(CCCCc1ccc(O[C@@H]2O[C@H](CO)[C@@H](O)[C@H](O)[C@H]2O)c(O)c1)CCc1ccc(O[C@@H]2O[C@H](CO)[C@@H](O)[C@H](O)[C@H]2O)c(O)c1 [PLANTAGINEOSIDE A] | Non-toxic | –
4 | 5.10 | Dose-dependent effect | 5.2 µM | – | < 4.30 | < 4.30 | Dose-dependent effect | 4.52 | – | OC[C@H]1O[C@@H](O[C@@H]2C[C@H](CCc3ccc(O)c(O)c3)O[C@H](c3ccc(O)c(O)c3)C2)[C@H](O)[C@@H](O)[C@@H]1O [PLANTAGINEOSIDE C] | Non-toxic | Dose-dependent effect
5 | – | – | – | – | – | – | – | 6.19 | – | CCCc1c(OCCCOc2ccc(OCC(=O)O)cc2)ccc(C(C)=O)c1O | – | –
6 | 5.21 | Dose-dependent effect | 1.2 µM | – | < 4.30 | < 4.30 | Dose-dependent effect | 4.53 | – | OC[C@H]1O[C@@H](O[C@H](CCc2ccc(O)cc2)C[C@H](O)CCc2ccc(O)cc2)[C@H](O)[C@@H](O)[C@@H]1O | Non-toxic | Dose-dependent effect
7 | 5.03 | Dose-dependent effect | 9.9 µM | 1.3 | < 4.30 | < 4.30 | Dose-dependent effect | 4.64 | – | OC[C@H]1O[C@@H](O[C@H](CCc2ccc(O)c(O)c2)C[C@H](O)CCc2ccc(O)c(O)c2)[C@H](O)[C@@H](O)[C@@H]1O | Non-toxic | Dose-dependent effect

Row | Structure (SMILES) | pIC50 [1] | Activity [2] | EC50 [3] | fold change (FC) [4] | pEC50 [5] | pEC50 [6] | Activity [7] | pEC50 [8] | fold change (FC) [10] | Activity (HepG2 [9]) | inhibition (HepG2 [11])
8 | O=C(O)c1cc(/N=N/c2ccc(S(=O)(=O)Nc3ccccn3)cc2)ccc1O [SULFASALAZINE] | 6.05 | – | – | – | – | – | – | – | – | – | –
